This is an account of results in ChEMBL document CHEMBL1142722, “Discovery and selection of TMC114, a next generation HIV-1 protease inhibitor” (J Med Chem, 2005).

Data set [1] has as its system Human immunodeficiency virus 1. The data set is described as follows: Effective concentration against PI-Resistant HIV strain (M1). The data set is classed as functional, organism-based. An outline of the steps: (§1)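 MTT cytopathic-effect assay in MT-4 cells infected with recombinant HIV carrying clinical-isolate-derived protease and RT sequences in an HXB2-derived backbone. Inoculum 200-250 CCID50/well, 30 000 cells/well, compound over a concentration range. Incubation 5 days at 37 °C, 5% CO2. […] Cytotoxicity run in parallel on mock-infected cells.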

The test system of data set [2] is Human immunodeficiency virus 1. In words: Effective concentration against PI-Resistant HIV strain (M2). The data set is classed as functional, organism-based. The conditions noted are these: for pEC50: Human immunodeficiency virus 1. In short, it runs like this: as §1
Data set [3] has as its system Human immunodeficiency virus 1. In words: Effective concentration against PI-Resistant HIV strain (M3). It is filed as functional, organism-based. The conditions noted are these: for pEC50: Human immunodeficiency virus 1. In short, it runs like this: as §1
Data set [4] relates to Human immunodeficiency virus 1. The data set is described as follows: Effective concentration against PI-Resistant HIV strain (M4). The conditions noted are these: for pEC50: Human immunodeficiency virus 1. It is filed as functional, organism-based. In short, it runs like this:
as §1

For data set [5], the system named is Human immunodeficiency virus 1. In words: Effective concentration against PI-Resistant HIV strain (M5). It is filed as functional, organism-based. The conditions noted are these: for pEC50: Human immunodeficiency virus 1. An outline of the steps: as §1
Data set [6] deals with Human immunodeficiency virus 1. In words: Effective concentration of against HIV Wild Type (IIIB) strain. It is filed as functional, organism-based. The conditions noted are these: for pEC50: Human immunodeficiency virus 1. An outline of the steps:
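Wild-type HIV-1 IIIB was tested in MT-4 cells by MTT colorimetric CPE assay. Compound was serially diluted, with virus at 200-250 CCID50/well and 30 000 cells/well. […] Mock-infected cultures were run in parallel for cytotoxicity.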

Data set [7] concerns Human immunodeficiency virus 1. In words: Effective concentration as average activity on mutant HIV panel (AVMUT). It is filed as functional, organism-based. The conditions noted are these: for pEC50: Human immunodeficiency virus 1. An outline of the steps: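 Mean pEC50 across the panel of PI-resistant recombinant clinical-isolate strains. Each strain was tested by MTT CPE assay in MT-4 cells at 200-250 CCID50/well and 30 000 cells/well, read after 5 days at 37 °C, 5% CO2.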

Data set [8] is described as follows: Half-life in dog after 80 mg/kg oral administration. The conditions noted are these: in vivo. The data set is classed as ADME, organism-based, Canis lupus familiaris. The arrangement: dose 80 mg/kg, route oral. In short, it runs like this: (§2)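 Single oral dose of 80 mg/kg given to dogs as a PEG400 solution. Plasma exposure parameters are reported as the mean of four measurements, with the standard deviation in parentheses.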

Data set [9] in a line: Area under concentration time curve value in dog after 80 mg/kg oral administration. It is filed as ADME, organism-based, Canis lupus familiaris. The arrangement: dose 80 mg/kg, route oral. The conditions noted are these: in vivo. An outline of the steps:
as §2

Data set [10] is described as follows: Maximum plasma concentration in dog after 80 mg/kg oral administration. It is filed as ADME, organism-based, Canis lupus familiaris. Details: dose 80 mg/kg, route oral. In short, it runs like this:
as §2

Data set [11] in a line: Percentage of remaining compound after 30 min incubation in dog liver microsomes was determined as metabolic stability. The conditions noted are these: read-out: Remaining compound. The data set is classed as ADME, Canis lupus familiaris, Microsome. In short, it runs like this:
(§3)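 Compound incubated with rat, dog or human liver microsomes for 30 min at 37 °C. Residual parent compound in the reaction mixture was measured directly by LC-MS and expressed as % remaining.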
Background: Microsomes from liver hold many membrane-bound enzymes, among them those of drug oxidation.

A short description of data set [12]: Percentage of remaining compound after 30 min incubation in rat liver microsomes was determined as metabolic stability. It is filed as ADME, Microsome. The conditions noted are these: read-out: Remaining compound. An outline of the steps: as §3
Data set [13] in a line: Percentage of remaining compound after 30 min incubation in human liver microsomes was determined as metabolic stability. It is filed as ADME, Microsome. The conditions noted are these: read-out: Remaining compound. In short, it runs like this:
as §3

Data set [14] can be described thus: Time to reach maximum concentration in dog after 80 mg/kg oral administration. The data set is classed as ADME, organism-based, Canis lupus familiaris. Details: dose 80 mg/kg, route oral. The conditions noted are these: in vivo. In short, it runs like this:
as §2

In general, pEC50 refers to the negative decadic logarithm of the EC50, by convention in mol/L. Low values mean a high EC50, high ones a low EC50. As a reminder, the half-life is the time needed for the level to fall by half in the phase considered. Read a high half-life as slow decline. One may read the Cmax as the peak of the concentration-time curve. For orientation: Tmax means the time from dosing to the highest level.

Molecules are shown by their SMILES. pEC50: −log10 of the molar value.

Turning to `CC(C)CN(C[C@@H](O)[C@H](Cc1ccccc1)NC(=O)O[C@H]1CO[C@H]2OCC[C@H]21)S(=O)(=O)c1ccc([N+](=O)[O-])cc1`, the pEC50 in data set [1] was 7.47; in [2], 7.53; in data set [3], 8.34; in data set [4], 7.66; in data set [5], 7.34; in data set [6], 8.61. The negative-log EC50 (pEC50) in data set [7] is 7.67.

In turn, `CC(C)CN(C[C@@H](O)[C@H](Cc1ccccc1)NC(=O)O[C@H]1CO[C@H]2OCC[C@H]21)S(=O)(=O)c1ccc(N)cc1` (stereo in doubt; form 2) gave a half-life in data set [8] of 0.781 h. Besides, the AUC last in data set [9] amounted to 74100 ng·h/mL. In data set [1], the pEC50 is 8.29. Further, the “Log EC50” value in data set [2] is -8.14; in data set [3], -8.14; in [6] it was -8.39; in data set [7], -8.29. This compound also showed a Cmax in [10] of 19100 ng/mL. Moreover, the share remaining at 0.5 h in [11] was 80%; in [12] it was 92%; in data set [13] it was 85%. In data set [14], the Tmax was 1 h.

`CC(C)CN(C[C@@H](O)[C@H](Cc1ccccc1)NC(=O)O[C@@H]1CO[C@H]2OCC[C@H]21)S(=O)(=O)c1ccc(N)cc1`: the pEC50 was 6.12 in data set [1]; 5.65 in data set [2]; 6.32 in data set [3]; 5.95 in data set [4]; 6.62 in data set [6]; 6.01 in data set [7].

Regarding `CC(C)(C)NC(=O)[C@@H]1CN(Cc2cccnc2)CCN1C[C@@H](O)C[C@@H](Cc1ccccc1)C(=O)N[C@H]1c2ccccc2C[C@H]1O`, the share remaining at 0.5 h in [11] was 85%; in data set [12], 97%; in [13], 95%.

In the case of `CC(=O)c1ccc(S(=O)(=O)N(CC(C)C)C[C@@H](O)[C@H](Cc2ccccc2)NC(=O)O[C@H]2CO[C@H]3OCC[C@H]32)cc1`, the pEC50 in data set [1] is 7.50; in data set [2], 7.80; in data set [3], 8.22; in data set [5], 7.93; in [6] it was 8.71; in data set [7], 7.86.

Regarding `Cc1ccc(S(=O)(=O)N(CC(C)C)C[C@@H](O)[C@H](Cc2ccccc2)NC(=O)OC2COC3OCCC23)cc1` (mixture of isomers), the pEC50 in data set [1] was 6.89; in data set [2], 6.97; in data set [3], 7.45; in data set [4], 7.42; in data set [5] it was 7.39; in data set [6], 8.28. In [7], the pEC50 is 7.22.

As to `CC(C)CN(C[C@@H](O)[C@H](Cc1ccccc1)NC(=O)O[C@H]1CO[C@H]2OCC[C@H]21)S(=O)(=O)c1ccc(CN)cc1`, the pEC50 in data set [1] is 8.12; in data set [2] it was 7.80; in [3], 8.22; in data set [4], 8.18; in data set [5], 8.25; in [6] it was 8.15. For the same compound, the pEC50 in data set [7] was 8.11.

Regarding `CC(C)CN(C[C@@H](O)[C@H](Cc1ccccc1)NC(=O)O[C@H]1CO[C@H]2OCC[C@H]21)S(=O)(=O)c1cccc(N)c1`, the pEC50 in data set [1] is 6.12; in data set [2], 7.32; in data set [3], 7.55; in data set [4], 7.58; in data set [5] it was 7.58; in data set [6], 8.36. In [7], this compound showed a pEC50 of 7.37.

With `CC(C)CN(C[C@@H](O)[C@H](Cc1ccccc1)NC(=O)O[C@H]1CO[C@H]2OCC[C@H]21)S(=O)(=O)c1ccc(I)cc1`, the pEC50 is 7.48 in data set [1]; 7.86 in data set [2]; 8.39 in data set [3]; 8.28 in [4]; 8.30 in data set [5]; 8.82 in data set [6]. Further, in data set [7], the pEC50 is 8.06.

Consider `CC(C)CN(C[C@@H](O)[C@H](Cc1ccccc1)NC(=O)O[C@H]1CO[C@H]2OCC[C@H]21)S(=O)(=O)c1ccc(C#N)cc1`, for which the pEC50 in data set [1] is 6.94; in data set [2], 6.81; in data set [3] it was 7.40; in [4], 7.05; in data set [5] it was 6.86; in [6] it was 8.28. Moreover, the pEC50 in [7] is 7.01.

Take `CC(C)CN(C[C@@H](O)[C@H](Cc1ccccc1)NC(=O)O[C@H]1CCOC1)S(=O)(=O)c1ccc(N)cc1`: the pEC50 in data set [1] was 6.13; in data set [2], 6.69; in [3], 6.71; in data set [4] it was 6.77; in [5], 6.13; in [6] it was 7.43. Moreover, the pEC50 in data set [7] was 6.49. Moreover, the share remaining at 0.5 h in data set [11] was 81%; in data set [12], 83%; in [13], 116%.

`CC(C)CN(C[C@@H](O)[C@H](Cc1ccccc1)NC(=O)O[C@@H]1CO[C@@H]2OCC[C@@H]21)S(=O)(=O)c1ccc(N)cc1`: the pEC50 is 7.43 in data set [1]; 7.22 in data set [2]; 7.67 in [3]; 7.67 in [4]; 7.58 in data set [5]; 7.97 in data set [6]. In data set [7], this compound gave a pEC50 of 7.51.

On to `CC(C)CN(C[C@@H](O)[C@H](Cc1ccccc1)NC(=O)O[C@H]1CO[C@H]2OCC[C@H]21)S(=O)(=O)c1ccc2c(c1)OCO2`, for which the half-life in [8] was 2.06 h. This compound showed an AUC last in [9] of 18100 ng·h/mL. The pEC50 in [1] was 7.49; in [2] it was 8.19; in [3], 8.46; in data set [4], 8.40; in [5], 8.39; in data set [6] it was 9.21. In data set [7], this compound had a pEC50 of 8.19. The same compound yielded a Cmax in [10] of 3780 ng/mL. For the same compound, the figures for the share remaining at 0.5 h in data set [11], in data set [12] and in [13] were 53%, 21% and 52%, respectively. Further, the Tmax in data set [14] worked out at 2.5 h.

In the case of `CC(C)CN(C[C@@H](O)[C@H](Cc1ccccc1)NC(=O)O[C@H]1CO[C@H]2OCC[C@H]21)S(=O)(=O)c1ccc(O)cc1`, the pEC50 in data set [1] is 7.63; in data set [2], 8.00; in [3], 8.22; in [4], 8.22; in data set [5], 8.21; in data set [6] it was 8.20. In addition, in [7], the pEC50 was 8.06.

Turning to `COc1ccc(S(=O)(=O)N(CC(C)C)C[C@@H](O)[C@H](Cc2ccccc2)NC(=O)O[C@H]2CO[C@H]3OCC[C@H]32)cc1`, in [8], the half-life was 1.47 h. Moreover, the AUC last in [9] was found to be 2700 ng·h/mL. Further, the pEC50 in data set [1] was 7.99; in data set [2] it was 8.22; in [3], 8.65; in data set [4], 8.33; in data set [5], 8.54; in data set [6] it was 9.23. Also, the pEC50 in [7] was 8.35. Also, the Cmax in data set [10] was 1180 ng/mL. Moreover, the fraction remaining at 0.5 h turned out to be 11% in [11], 25% in [12] and 56% in [13]. Moreover, the Tmax in [14] stood at 0.6 h.

As to `CC(C)CN(C[C@@H](O)[C@H](Cc1ccccc1)NC(=O)OC1COC2OCCC12)S(=O)(=O)c1ccccc1` (mixture of isomers), the pEC50 in data set [1] is 6.78; in data set [2], 6.87; in data set [3], 7.32; in [4] it was 7.38; in data set [5], 7.51; in data set [6], 8.56. Besides, in [7], the pEC50 is 7.17.

`CC(C)CN(C[C@@H](O)[C@H](Cc1ccccc1)NC(=O)O[C@H]1CO[C@@H]2OCC[C@@H]21)S(=O)(=O)c1ccc(N)cc1` had a pEC50 in [6] of 6.51.

As for `CC(C)CN(C[C@@H](O)[C@H](Cc1ccccc1)NC(=O)O[C@H]1CO[C@H]2OCC[C@H]21)S(=O)(=O)c1ccc(N)cc1` (stereo in doubt; form 1), the “Log EC50” value is recorded as -6.72 in data set [2]; -6.76 in [3]; -6.84 in data set [4]; -6.9 in data set [5]; -7.36 in data set [6]; -6.81 in data set [7].
